Data taken from ChEMBL document CHEMBL1151977, “Antiviral constituents against respiratory viruses from Mikania micrantha” (J Nat Prod, 2009).

Tests used:
[1] = system: Respiratory syncytial virus; assay: Antiviral activity against Respiratory syncytial virus infected in human Hep2 cells assessed as inhibition of virus-induced cytopathogenic effect by plaque reduction assay; format: functional, organism-based; conditions: HEp-2
[2] = Cytotoxicity against human Hep2 cells; format: cell-based, HEp-2; conditions: read-out: TC50 (the source's name)
[3] = Therapeutic index, ratio of TC50 for human Hep2 cells to IC50 for Respiratory syncytial virus infected in human Hep2 cells; format: cell-based, HEp-2; conditions: read-out: TI
How it was run: (§1)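 Antiviral IC50 came from a virus-induced cytopathic effect reduction assay in infected cells. Therapeutic index was calculated as TC50 divided by IC50.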

Human respirovirus 3 = assay: Antiviral activity against Parainfluenza virus type 3 infected in human Hep2 cells assessed as inhibition of virus-induced cytopathogenic effect by plaque reduction assay; format: functional, organism-based; conditions: Human respirovirus 3, HEp-2
Influenza A virus = assay: Antiviral activity against Influenza A virus infected in MDCK cells assessed as inhibition of virus-induced cytopathogenic effect by plaque reduction assay; format: functional, organism-based
[4] = Therapeutic index, ratio of TC50 for human Hep2 cells to IC50 for Parainfluenza virus type 3 infected in human Hep2 cells; format: cell-based, HEp-2; conditions: read-out: TI; how it was run: as §1
[5] = Cytotoxicity against MDCK cells; format: cell-based, Canis lupus familiaris; conditions: dog, read-out: TC50 (the source's name)
[6] = Therapeutic index, ratio of TC50 for MDCK cells to IC50 for Influenza A virus infected in MDCK cells; format: cell-based; conditions: dog, read-out: TI; how it was run: as §1

SMILES | IC50 [1] [µM] | CC50 [2] [µM] | selectivity ratio [3] | IC50 (Human respirovirus 3) [µM] | IC50 (Influenza A virus) [µM] | selectivity ratio [4] | CC50 [5] [µM] | selectivity ratio [6]
CC(C)[C@@H](C)/C=C/[C@@H](C)[C@H]1CC[C@H]2C3=CC[C@H]4C[C@@H](O)CC[C@]4(C)[C@H]3CC[C@]12C | 50.5 | 303 | 6 | 50.5 | 202 | 6 | 405 | 2
CC(=O)O[C@H]1C[C@@H]2O[C@@]2(C)C[C@@H]2OC(=O)[C@H](C)[C@H]2[C@H]2C=C1C(=O)O2 | 61.9 | 186 | 3 | 186 | 186 | 1 | 186 | 1
COc1ccc(-c2oc3cc(OC)c(OC)c(O)c3c(=O)c2OS(=O)(=O)O)cc1 | 79 | 472 | 6 | 19.7 | 79 | 24 | 237 | 3
C[C@H]1C(=O)O[C@H]2C[C@]3(C)O[C@H]3CCC3=C[C@@H](OC3=O)[C@@H]21 | 37.4 | 600 | 16 | 37.4 | > 360 | 16 | 600 | < 1.7
C[C@H]1C(=O)O[C@H]2C[C@]3(C)O[C@H]3[C@@H]3O[C@@H]3C3=C[C@@H](OC3=O)[C@@H]21 [DIHYDROMIKANOLIDE] | 143 | 214 | 1.5 | 143 | 143 | 1.5 | 214 | 1.5
COc1ccc(-c2oc3cc(OC)c(OC)c(O)c3c(=O)c2O)cc1 [MIKANIN] | 55.5 | 83.1 | 1.5 | 41.6 | 167 | 2 | 500 | 3
NC(=O)c1ncn([C@@H]2O[C@H](CO)[C@@H](O)[C@H]2O)n1 [RIBAVIRIN] | 10.7 | – | – | 10.7 | 42.6 | – | > 256 | –
